The values below come from ChEMBL document CHEMBL4184136, “α-Glucosidase Inhibitory and Cytotoxic Taxane Diterpenoids from the Stem Bark of Taxus wallichiana” (J Nat Prod, 2017).

Assay [1] can be described thus: Inhibition of Saccharomyces cerevisiae alpha-glucosidase using p-nitrophenyl-alpha-D-glucopyranoside substrate incubated for 30 mins. Put shortly:
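Sample solution received 3 mM p-nitrophenyl-α-D-glucopyranoside and 0.2 U/mL α-glucosidase (stock levels) in 0.01 M phosphate buffer pH 7.0, incubated at 37 °C for 30 min. Stopped with 0.1 M Na2CO3; p-nitrophenol release read at 401 nm. IC50 is the concentration giving 50% inhibition of enzyme activity; acarbose as positive control.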

The next assay concerns HeLa. Kind of assay: Cytotoxicity against human HeLa cells assessed as reduction in cell viability incubated for 72 hrs by WST-8 dye based assay. The class given is functional. Put shortly:
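HeLa cells kept in DMEM with 10% FBS, 0.1% NaHCO3 and 1% antibiotic-antimycotic. Cells seeded at 2 × 10^3/well and grown 24 h at 37 °C in humidified 5% CO2. Washed with PBS, then exposed to serially diluted samples in DMEM for 72 h. Washed twice, given DMEM with 10% WST-8 for 3 h, A450 read; viability from mean of three wells; IC50.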

The next assay deals with Saccharomyces cerevisiae. Kind of assay: Potency index, ratio of IC50 for Acarbose to IC50 for test compound for inhibition of Saccharomyces cerevisiae alpha-glucosidase using p-nitrophenyl-alpha-D-glucopyranoside substrate incubated for 30 mins.

Structures are written as SMILES.

As usually defined, the IC50 is the concentration needed to halve the response being measured.

`C=C1[C@@H](OC(C)=O)CC[C@@]2(C)C[C@H](OC(C)=O)C3=C(C)C[C@H](OC(=O)C(C)C(C)O)[C@@H]([C@@H](OC(C)=O)[C@H]12)C3(C)C` (some centres undefined): the IC50 in assay [1] is 194 µM; in the assay on HeLa, > 10 µM. For `COc1cc(C[C@@H]2COC(=O)[C@H]2Cc2ccc(O)c(OC)c2)ccc1O`, in that order: 175 µM and > 10 µM. The like results for `CCCCCC(=O)N[C@@H](c1ccccc1)[C@@H](O)C(=O)O[C@H]1C[C@@]2(O)[C@@H](OC(=O)c3ccccc3)[C@@H]3[C@]4(OC(C)=O)CO[C@@H]4C[C@H](O[C@@H]4OC[C@@H](O)[C@H](O)[C@H]4O)[C@@]3(C)C(=O)[C@H](OC(C)=O)C(=C1C)C2(C)C` were, in that order, 94.1 µM and 0.0015 µM. In the case of `CCCCCC(=O)N[C@@H](c1ccccc1)[C@@H](O)C(=O)O[C@H]1C[C@@]2(O)[C@@H](OC(=O)c3ccccc3)[C@@H]3[C@]4(OC(C)=O)CO[C@@H]4C[C@H](O[C@@H]4OC[C@@H](O)[C@H](O)[C@H]4O)[C@@]3(C)C(=O)[C@H](O)C(=C1C)C2(C)C`, the IC50 in assay [1] was 86.9 µM; in the assay on HeLa, 0.05 µM. The compound `C=C1[C@@H](OC(=O)/C=C/c2ccccc2)C[C@H](OC(C)=O)[C@@]2(C)[C@@H](OC(C)=O)[C@H](OC(C)=O)C3=C(C)C(=O)C[C@@H]([C@@H](OC(C)=O)[C@H]12)C3(C)C` registered an IC50 in assay [1] of 111 µM.

In the case of `C=C1[C@@H]2[C@H](OC(C)=O)[C@@H]3CC(=O)[C@@]4(C)OC[C@@]3(C)[C@@]4(O)[C@@H](OC(C)=O)[C@H](OC(C)=O)[C@]2(COC(=O)c2ccccc2)[C@@H](OC(C)=O)C[C@@H]1O`, the IC50 in assay [1] is > 250 µM; in the assay with HeLa it was > 10 µM. In the case of `C=C1[C@@H](OC(C)=O)CC[C@@]2(C)C[C@H](OC)C3=C(C)C[C@H](OC(=O)C(C)C(C)O)[C@@H]([C@@H](OC(C)=O)[C@H]12)C3(C)C` (some centres undefined), the Ratio IC50 in the assay on Saccharomyces cerevisiae was 60. For the same compound, the IC50 in assay [1] was determined as 3.6 µM.

With `CC(=O)O[C@@]12CO[C@@H]1C[C@H](O)[C@@]1(C)C(=O)[C@H](O)C3=C(C)C(=O)C[C@@](O)([C@@H](OC(=O)c4ccccc4)[C@H]21)C3(C)C`, the IC50 is > 250 µM in assay [1] and > 10 µM in the assay on HeLa. The like results for `C=C1[C@@H](O)C[C@H](OC(C)=O)[C@@]2(C)[C@@H](OC(C)=O)[C@H](OC(C)=O)C3=C(C)C(=O)C[C@@H]([C@@H](OC(C)=O)[C@H]12)C3(C)C` were, in that order, > 250 µM and > 10 µM. The like results for `CC(=O)O[C@@]12CO[C@@H]1C[C@H](O)[C@@]1(C)C(=O)[C@H](O)C3=C(C)[C@@H](OC(=O)[C@H](O)[C@@H](NC(=O)c4ccccc4)c4ccccc4)C[C@@](O)([C@@H](OC(=O)c4ccccc4)[C@H]21)C3(C)C` were, in that order, > 250 µM and 0.00075 µM. The like results for `CC(=O)O[C@@]12CO[C@@H]1C[C@H](O[C@@H]1OC[C@@H](O)[C@H](O)[C@H]1O)[C@@]1(C)C(=O)C(=O)C3=C(C)CC[C@@]3(C(C)(C)OC(=O)c3ccccc3)[C@@H](O)[C@H]21` were, in that order, 83.6 µM and 4.9 µM. As to `COc1cc(C[C@H]2COC(=O)[C@@H]2Cc2ccc(O)c(OC)c2)ccc1O` [MATAIRESINOL], the 50% inhibitory concentration (IC50) in assay [1] is 46.5 µM. On the same count and under the same terms, next, `CC(=O)O[C@H]1C(=O)[C@@]2(C)[C@H]([C@H](OC(=O)c3ccccc3)[C@]3(O)C[C@H](OC(=O)[C@H](O)[C@@H](NC(=O)c4ccccc4)c4ccccc4)C(C)=C1C3(C)C)[C@]1(OC(C)=O)CO[C@@H]1C[C@@H]2O` [PACLITAXEL]: > 250 µM. In assay [1], `C/C=C(\C)C(=O)N[C@@H](c1ccccc1)[C@@H](O)C(=O)O[C@H]1C[C@@]2(O)[C@@H](OC(=O)c3ccccc3)[C@@H]3[C@]4(OC(C)=O)CO[C@@H]4C[C@H](O[C@@H]4OC[C@@H](O)[C@H](O)[C@H]4O)[C@@]3(C)C(=O)C(=O)C(=C1C)C2(C)C` yielded an IC50 of 142 µM. On to `CO[C@H]1O[C@H]2[C@@H]3[C@@H]1[C@@H](O)C[C@H](O)[C@@]3(C)[C@@H](O)[C@H](OC(C)=O)C1=C(C)[C@@H](OC(C)=O)C[C@]2(O)C1(C)C`, for which the half-maximal inhibitory concentration (IC50) is 97.5 µM in assay [1] and > 10 µM in the assay on HeLa. For `CC(=O)O[C@@]12CO[C@@H]1C[C@@H](O)[C@@]1(C)C(=O)[C@H](O)C3=C(C)[C@@H](OC(=O)[C@H](O)[C@@H](NC(=O)c4ccccc4)c4ccccc4)C[C@@](O)([C@@H](OC(=O)c4ccccc4)[C@H]21)C3(C)C`, in that order: 48.8 µM and 8.5e-05 µM. In assay [1], `C=C1[C@@H](O)CC[C@@]2(C)C[C@H](OC)C3=C(C)C[C@H](OC(=O)C(C)C(C)O)[C@@H]([C@@H](OC(C)=O)[C@H]12)C3(C)C` (some centres undefined) showed an IC50 of 113 µM. Consider `CC1(C)CC[C@]2(C(=O)O)CC[C@]3(C)C(=CC[C@@H]4[C@@]5(C)CC[C@H](O)C(C)(C)[C@@H]5CC[C@]43C)[C@@H]2C1` [OLEANOLIC_ACID], for which the IC50 in assay [1] was found to be 87.2 µM. As for `CCCCCCCCC/C=C\CC/C=C/[C@@H](O)[C@H](CO[C@@H]1O[C@H](CO)[C@@H](O)[C@H](O)[C@H]1O)NC(=O)[C@H](O)CCCCCCCCCCCCC`, the IC50 was > 250 µM in assay [1] and > 10 µM in the assay on HeLa. The like results for `CC(C)CC[C@@H](O)[C@](C)(O)[C@H]1CC[C@@]2(O)C3=CC(=O)[C@@H]4C[C@@H](O)[C@@H](O)C[C@]4(C)[C@H]3CC[C@]12C` [PONASTERONE A] were, in that order, 115 µM and > 10 µM. In assay [1], `C[C@H]1O[C@H](O[C@H]2[C@H](O)[C@@H](O)[C@@H](O[C@H]3[C@H](O)[C@@H](O)C(O)O[C@@H]3CO)O[C@@H]2CO)[C@H](O)[C@@H](O)[C@@H]1N[C@H]1C=C(CO)[C@@H](O)[C@H](O)[C@H]1O` (some centres undefined) [ACARBOSE] yielded an IC50 of 215 µM. With `C=C1[C@@H](O)C[C@H](OC(C)=O)[C@@]2(C)[C@@H](OC(C)=O)[C@H](OC(C)=O)C3=C(C)C(=O)C[C@@H]([C@@H](O)[C@H]12)C3(C)C`, the IC50 in assay [1] is > 250 µM; in the assay on HeLa, > 10 µM. On to `C=C1[C@@H](OC(=O)/C=C/c2ccccc2)C[C@H](OC(C)=O)[C@]2(C)[C@@H]1C[C@@H]1C[C@H](O)C(C)=C([C@@H](OC(C)=O)[C@@H]2OC(C)=O)C1(C)C` [TAXEZOPIDINE H], for which the IC50 in assay [1] was 15 µM; in the assay with HeLa it was > 10 µM. For `CC=C(C)C(=O)N[C@@H](c1ccccc1)[C@@H](O)C(=O)O[C@H]1C[C@@]2(O)[C@@H](OC(=O)c3ccccc3)[C@@H]3[C@]4(OC(C)=O)CO[C@@H]4C[C@H](O[C@@H]4OC[C@@H](O)[C@H](O)[C@H]4O)[C@@]3(C)C(=O)[C@H](OC(C)=O)C(=C1C)C2(C)C`, in that order: > 250 µM and 0.14 µM. In assay [1], `CC(=O)O[C@H]1C(=O)[C@]2(C)[C@H](O)C[C@H]3OC[C@@]3(OC(C)=O)[C@H]2[C@H](OC(=O)c2ccccc2)[C@]2(O)C[C@H](OC(=O)[C@H](O)[C@@H](NC(=O)c3ccccc3)c3ccccc3)C(C)=C1C2(C)C` came in with an IC50 of 42.7 µM. As for `C=C1[C@@H](OC(=O)/C=C/c2ccccc2)C[C@H](OC(C)=O)[C@]2(C)[C@@H]1C[C@@H]1C[C@H](OC(C)=O)C(C)=C([C@@H](OC(C)=O)[C@@H]2OC(C)=O)C1(C)C`, the IC50 is 38 µM in assay [1] and 5.7 µM in the assay on HeLa. On to `COc1cc([C@H]2c3cc(O)c(OC)cc3C[C@H]3C(=O)OC[C@H]23)ccc1O` [ALPHA-CONIDENDRIN], for which the results for the IC50 (in assay [1]; in the assay with HeLa) were 194 µM and > 10 µM, respectively. `C=C1[C@@H](OC(C)=O)CC[C@@]2(C)C[C@H](OC)C3=C(C)C[C@H](OC(C)=O)[C@@H]([C@@H](OC(C)=O)[C@H]12)C3(C)C` displayed an IC50 in assay [1] of 31.8 µM. Turning to `C=C1[C@H]2C[C@]34CC=C(C)C3[C@@H](OC4(C)C)[C@H](OC(C)=O)[C@]2(C)[C@@H](OC(C)=O)C[C@@H]1O` (some centres undefined), the IC50 was 88.5 µM in assay [1] and > 10 µM in the assay with HeLa.
